According to ChEMBL document CHEMBL4402570, “Discovery and Optimization of Novel Pyrazolopyrimidines as Potent and Orally Bioavailable Allosteric HIV-1 Integrase Inhibitors” (J Med Chem, 2020):
pEC50, pKi: −log10 of the molar value. Blank lines part the entries; values can stand above or below the compound they belong to.

How the values were obtained:
[1] = system: Human immunodeficiency virus 1; experiment: Antiviral activity against HIV1 NL4-3 infected in human MT2 cells measured after 3 to 4 days by luciferase reporter gene assay; assay type: functional, organism-based
[2] = Cytotoxicity against human MT2 cells measured after 4 days by XTT assay; assay type: cell-based
How it was run: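 MT-2 cell viability measured by XTT after 4 days of compound exposure, run in parallel with the antiviral assay; CC50 from n ≥ 2 determinations.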

[3] = Permeability of the compound in pH 7.4 buffer at 100 uM measured after 4 hrs by sandwich-PAMPA; assay type: ADME; details: read-out: permeability
How it was run: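 Parallel artificial membrane permeability: compound at 100 μM in donor buffer pH 7.4, permeating to acceptor through artificial membrane over 4 h; donor, acceptor and t0 solutions read by UV plate reader; triplicate.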

[4] = Stability of the compound in human liver microsomes assessed as parent compound remaining at 0.5 uM measured after 10 mins in presence of NADPH by LC-MS/MS analysis; assay type: ADME, Microsome; details: read-out: Stability
How it was run: (§1)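 CYP-mediated turnover: 0.5 μM compound with human or rat liver microsomes (1 mg/mL) in 100 mM sodium phosphate pH 7.4, 6.6 mM MgCl2, 37 °C; started with NADPH, DMSO 0.014%. Samples quenched at 0 and 10 min; parent remaining by LC-MS/MS; duplicate.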

[5] = Stability of the compound in rat liver microsomes assessed as parent compound remaining at 0.5 uM measured after 10 mins in presence of NADPH by LC-MS/MS analysis; assay type: ADME, Microsome; details: read-out: Stability; how it was run: as §1
[6] = Therapeutic index, ratio of CC50 for human MT2 cells to EC50 for HIV1 NL4-3 infected in human MT2 cells; assay type: toxicity, cell-based; details: read-out: Ratio CC50/EC50
[7] = system: Human immunodeficiency virus 1; experiment: Antiviral activity against HIV1 NL4-3 infected in human MT2 cells measured after 3 to 4 days in presence of human serum albumin by luciferase reporter gene assay; assay type: functional, organism-based; details: Human immunodeficiency virus 1, NL4-3, MT2
[8] = system: Human immunodeficiency virus 1; experiment: Selectivity ratio of EC50 for HIV1 NL4-3 infected in human MT2 cells in presence of human serum albumin to EC50 for HIV1 NL4-3 infected in human MT2 cells in absence of human serum albumin; assay type: functional
[9] = Cmax in Sprague-Dawley rat at 1 mg/kg, iv infusion for 10 mins or 5 mg/kg, po administered via gavage by LC-MS/MS analysis; assay type: ADME, organism-based; details: in vivo
How it was run: (§2)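 Rats given iv via implanted venous cannula as 10 min infusion, or oral gavage after overnight fast; vehicle 10% dimethylacetamide/90% PEG400 for both routes. Plasma from venous-port blood, treated with CH3CN containing internal standard, analysed by LC-MS/MS; oral plasma levels followed 24 h after 5 mg/kg. Parameters by noncompartmental analysis of concentration-time data.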

[10] = Tmax in Sprague-Dawley rat at 1 mg/kg, iv infusion for 10 mins or 5 mg/kg, po administered via gavage by LC-MS/MS analysis; assay type: ADME, organism-based; details: in vivo; how it was run: as §2
[11] = AUC (0 to 24 hrs) in Sprague-Dawley rat at 1 mg/kg, iv infusion for 10 mins or 5 mg/kg, po administered via gavage by LC-MS/MS analysis; assay type: ADME, organism-based; details: in vivo; how it was run: as §2
[12] = Half life in Sprague-Dawley rat at 1 mg/kg, iv infusion for 10 mins or 5 mg/kg, po administered via gavage by LC-MS/MS analysis; assay type: ADME, organism-based; details: in vivo; how it was run: as §2
[13] = Clearance in Sprague-Dawley rat at 1 mg/kg, iv infusion for 10 mins or 5 mg/kg, po administered via gavage by LC-MS/MS analysis; assay type: ADME, organism-based; details: in vivo; how it was run: as §2
[14] = Volume of distribution at steady state in Sprague-Dawley rat at 1 mg/kg, iv infusion for 10 mins or 5 mg/kg, po administered via gavage by LC-MS/MS analysis; assay type: ADME, organism-based; details: in vivo, read-out: Vdss; how it was run: as §2
[15] = Oral bioavailability in Sprague-Dawley rat at 5 mg/kg administered via gavage by LC-MS/MS analysis; assay type: ADME, organism-based; details: in vivo; how it was run: as §2
[16] = molecular target: Human immunodeficiency virus type 1 integrase (Human immunodeficiency virus 1, UniProt Q7ZJM1); experiment: Allosteric inhibition of [3H]-2-tert-butoxy-2-[2-methyl-4-(p-tolyl)-3-quinolyl]acetic acid binding to HIV1 integrase measured after 1 hr under dark condition by microbeta plate reader method
How it was run: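 Scintillation proximity displacement of tritiated LEDGF-site inhibitor from purified HIV-1 integrase (13 μM) premixed 1 h with PVT SPA beads (2 mg/mL); […]. Buffer 26 mM MOPS pH 7.0, 11 mM DTT, 100 mM NaCl, 20 mM MgCl2, 0.05% NP-40, 5% PEG-8000. Compounds 100 μM to 0.0512 nM, ten 5-fold dilutions. 1 h rocking, RT, dark; read after overnight; Ki derived.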

[17] = system: Human immunodeficiency virus 1; experiment: Antiviral activity against HIV1 NL4-3 harboring G140S/Q148H mutant infected in human MT2 cells measured after 3 to 4 days by luciferase reporter gene assay; assay type: functional, organism-based; details: Human immunodeficiency virus 1, NL4-3, MT2
How it was run: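 MT-2 cells (RPMI 1640, 10% heat-inactivated FBS, 10 mM HEPES pH 7.55, 2 mM L-glutamine, penicillin/streptomycin) infected with titered NL4-3 Renilla luciferase reporter virus (luciferase replacing nef) carrying integrase G140S/Q148H, with serial compound dilutions from 10 mM DMSO stock, final DMSO 1%; luciferase read after 3–4 days; EC50 from median effect equation; n ≥ 2, some n = 1.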

[18] = Human immunodeficiency virus 1, NL4-3, MT2

Sequence of Human immunodeficiency virus type 1 integrase (Q7ZJM1 whole entry): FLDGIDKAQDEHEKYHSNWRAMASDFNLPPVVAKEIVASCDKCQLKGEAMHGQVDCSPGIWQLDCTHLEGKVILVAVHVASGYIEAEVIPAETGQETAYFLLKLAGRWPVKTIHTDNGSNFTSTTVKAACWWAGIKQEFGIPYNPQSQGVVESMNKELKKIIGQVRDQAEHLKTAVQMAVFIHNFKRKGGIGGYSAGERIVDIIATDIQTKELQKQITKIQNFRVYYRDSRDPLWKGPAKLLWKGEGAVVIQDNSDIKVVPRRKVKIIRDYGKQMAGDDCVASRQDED

pEC50 [1, 18]: < 4.40
Compound: Cc1ccc(-c2c(C(O)C(=O)O)c(C)nc3cc(-c4ccccc4)nn23)cc1 (centres undefined)

pEC50 [1, 18]: 7.22
Papp at 4 h, 100 µM [3]: 31.3 ×10⁻⁶ cm/s
remaining at 10 min, 0.5 µM [4]: 84%
remaining at 10 min, 0.5 µM [5]: 79%
Compound: Cc1nc2cc(-c3ccc(OCc4ccccc4)cc3)nn2c(-c2cc(F)c3c(c2C)CCCO3)c1C(OC(C)(C)C)C(=O)O (centres undefined)

pEC50 [1, 18]: 8.52
Papp at 4 h, 100 µM [3]: 60.8 ×10⁻⁶ cm/s
remaining at 10 min, 0.5 µM [4]: 100%
remaining at 10 min, 0.5 µM [5]: 89%
pEC50 [7]: 7.72
Cmax [9]: 803 nM
Tmax [10]: 2.7 h
AUC(0-t) [11]: 4.73 µM·h
half-life [12]: 2 h
clearance [13]: 13 mL/min/kg
Vd [14]: 0.7 L/kg
bioavailability [15]: 44%
Compound: Cc1nc2cc(-c3cccc(-c4ccccc4F)c3)nn2c(-c2cc(F)c3c(c2C)CCCO3)c1[C@H](OC(C)(C)C)C(=O)O
CC50 at 96 h [2]: 19.1 µM
selectivity ratio [6]: 6360
Ratio EC50 [8]: 6

pEC50 [1, 18]: 4.80
Compound: CC(C)(C)OC(C(=O)O)c1ccccc1-c1ccccc1 (centres undefined)
pKi [16]: 4.17
CC50 at 96 h [2]: 127 µM

pEC50 [1, 18]: 5.77
Compound: COc1ccc(-c2c(C(OC(C)(C)C)C(=O)O)c(C)nc3cc(-c4ccccc4)nn23)cc1 (centres undefined)
pKi [16]: 6.51

The next lines start with the compound.

Compound: COc1ccccc1-c1cccc(-c2cc3nc(C)c([C@H](OC(C)(C)C)C(=O)O)c(-c4cc(F)c5c(c4C)CCCO5)n3n2)c1
pEC50 [1, 18]: 8.22
CC50 at 96 h [2]: 23.5 µM
Papp at 4 h, 100 µM [3]: 76.5 ×10⁻⁶ cm/s
remaining at 10 min, 0.5 µM [4]: 99%
remaining at 10 min, 0.5 µM [5]: 99%
selectivity ratio [6]: 3920
pEC50 [7]: 7.52
Ratio EC50 [8]: 5
Cmax [9]: 1110 nM
Tmax [10]: 2.3 h
AUC(0-t) [11]: 2.99 µM·h
half-life [12]: 3 h
clearance [13]: 28 mL/min/kg
Vd [14]: 1.8 L/kg
bioavailability [15]: 59%

Compound: Cc1nc2cc(-c3ccccc3)nn2c(N2CCCCCC2)c1C(OC(C)(C)C)C(=O)O (centres undefined)
pKi [16]: 6.37
pEC50 [1, 18]: 5.64

Compound: Cc1ccccc1-c1c(C(OC(C)(C)C)C(=O)O)c(C)nc2cc(-c3ccccc3)nn12 (centres undefined)
pKi [16]: 5.47
pEC50 [1, 18]: 4.68

Compound: Cc1ccc(Nc2c(C(OC(C)(C)C)C(=O)O)c(C)nc3cc(-c4ccccc4)nn23)cc1 (centres undefined)
pKi [16]: < 4.40
pEC50 [1, 18]: < 4.40

Compound: COc1cccc(-c2c(C(OC(C)(C)C)C(=O)O)c(C)nc3cc(-c4ccccc4)nn23)c1 (centres undefined)
pKi [16]: 4.82
pEC50 [1, 18]: < 4.40

Compound: Cc1nc2cc(-c3ccccc3)nn2c(C)c1C(OC(C)(C)C)C(=O)O (centres undefined)
pKi [16]: < 4.40
pEC50 [1, 18]: < 4.40

Compound: Cc1ccc(-c2c(C(OC(C)(C)C)C(N)=O)c(C)nc3cc(-c4ccccc4)nn23)cc1 (centres undefined)
pEC50 [1, 18]: 4.74

Compound: Cc1nc2cc(-c3cccc(-c4ccccc4)c3)nn2c(-c2cc(F)c3c(c2C)CCCO3)c1C(OC(C)(C)C)C(=O)O (racemic)
pEC50 [1, 18]: 7.82
Papp at 4 h, 100 µM [3]: 65.2 ×10⁻⁶ cm/s
remaining at 10 min, 0.5 µM [4]: 86%
remaining at 10 min, 0.5 µM [5]: 100%
pEC50 [17]: 8.00

Compound: Cc1nc2cc(-c3ccccc3)nn2c(-c2cc(F)c3c(c2C)CCCO3)c1C(OC(C)(C)C)C(=O)O (racemic)
pKi [16]: 6.77
pEC50 [1]: 6.68
Papp at 4 h, 100 µM [3]: 21.8 ×10⁻⁶ cm/s
remaining at 10 min, 0.5 µM [4]: 93%
remaining at 10 min, 0.5 µM [5]: 97%
pEC50 [17]: 6.92

Compound: Cc1nc2cc(-c3ccccc3)nn2c(-c2cc(F)c3c(c2C)CCCO3)c1C(OC(C)(C)C)C(=O)O (stereo in doubt; 15)
pKi [16]: 5.47
pEC50 [1]: < 4.40

Compound: Cc1nc2ccccc2c(-c2ccc3c4c(ccnc24)CCO3)c1[C@H](OC(C)(C)C)C(=O)O [BI-224436]
pEC50 [1, 18]: 7.30
CC50 at 96 h [2]: 3340 µM
selectivity ratio [6]: 66800

Compound: Cc1nnc(C(=O)NC(C)(C)c2nc(C(=O)NCc3ccc(F)cc3)c(O)c(=O)n2C)o1 [RALTEGRAVIR]
pEC50 [1, 18]: 8.70
pEC50 [17]: 5.62
